Measurements reported in ChEMBL document CHEMBL4513216, “Probing the Open Global Health Chemical Diversity Library for Multistage-Active Starting Points for Next-Generation Antimalarials” (ACS Infect Dis, 2020).

Experiment: Toxicity liver stage against HepG2, at 10uM
Type: cell-based
Set-up: test concentration 10 uM, cell line HepG2-A16-CD81EGFP
Conditions: human, HepG2-A16-CD81EGFP cells; read-out: INHIBITION
Procedure, shortened: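 Uninfected HepG2-A16-CD81EGFP cells, 3 × 10^3 per well, 1536-well, plated on prespotted compound at 10 μM final, parasite-free screening media added to match infected plates; puromycin 10 μM positive, DMSO 0.5% negative; run in parallel with 48 h PbLuc assay at 37 °C, 5% CO2; viability by CellTiter-Glo luminescence, normalized to controls.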

| Structure (SMILES) | cytotoxicity at 10 µM |
| --- | --- |
| COc1ccc(S(=O)(=O)NCCCc2nnc3nc(C)cc(C)n23)cc1 | 5.05% |
| O=C(C1CC1)N1CCC2(CC1)CNCc1ccccc12 | 1.79% |
| COCCO[C@H]1CCN(c2cc(OC)ncn2)[C@H]1Cc1cnn(C)c1 | -133% |
| O=C1CO[C@@H]2CN(C3CCOCC3)C[C@H]2N1Cc1ccncc1 | -151% |
| COc1ccc(Cn2c(=O)n(C)c(=O)c3sccc32)cc1 | 24.2% |
| CCC(CO)NCc1ccc(-c2ccccc2F)o1 (stereo unspecified) | -2.49% |
| O=C(O)c1cccc2c(Br)cccc12 | 3.38% |
| Cc1nn(C)c2c(NCc3ccccc3F)nc(C3CC3)nc12 | 15.5% |
| CC1CCCN(c2ncc(-c3ccccc3F)c(-c3nccn3C)n2)C1 (stereo unspecified) | 26.8% |
| CCOc1cc([C@H]2N[C@@H](c3nc(C)cs3)Cc3ccsc32)ccc1OC | 24.3% |
| CNC(=O)c1sc2ccccc2c1C1CCN(c2cc(C)nc(C)n2)C1 (stereo unspecified) | 10.8% |
| CCN(CC)S(=O)(=O)N1CCCC1c1cccc(Nc2ncc(C)s2)n1 (stereo unspecified) | -39.3% |
| CC(=O)N1CCCC(c2nc(N(C)C)ncc2-c2cccc(F)c2)C1 (stereo unspecified) | -34.8% |
| COc1cc(OC)c(C2Nc3cc(Cl)ccc3C3=NCCN32)cc1OC (stereo unspecified) | -3.14% |
| O=C(c1csc(I)c1)N1CCc2c(ncn2C2CC2)C1 | 7.21% |
| CC(O)c1cccc(OCc2ccon2)c1 (stereo unspecified) | -5.28% |
| O=C(CSCCN1CCOCC1)N1CCc2ccccc2C1 | -6.58% |
| CC(=O)NC1CCN(C(=O)Nc2ccc(SC(F)F)cc2)CC1 | -6.91% |
| Cc1nccn1-c1ccc(CNS(=O)(=O)N2CCC(C)CC2)cn1 | 1.28% |
| COc1ncnc(N)c1CNCCc1ccccc1 | -3.15% |
| CC(C)n1nccc1NC(=O)NCCc1nc2ccc(F)cc2n1C | -7.85% |

| Structure (SMILES) | cytotoxicity at 10 µM |
| --- | --- |
| CC(NC(=O)NC1CCN(Cc2ccncc2)CC1)c1ccc(F)cc1 (stereo unspecified) | 7.9% |
| CCn1c(C)cc(C(=O)N2CCC(NC(=O)c3ccc(C)o3)CC2)c1C | -7.45% |
| COc1cc(C(C)NCc2scnc2C)ccc1SC(F)F (stereo unspecified) | 36.8% |
| O=C(c1ccccc1)C1CCN(c2cncc(-n3cccn3)n2)CC1 | 0.935% |
| CCN(C(=O)CN1CCCC1Cc1ccccc1)c1ccccc1 (stereo unspecified) | 0.686% |
| O=C(CN1C(=O)c2ccccc2CS1(=O)=O)c1ccccc1 | 15.3% |
| Cc1ccc(CN(C)C(=O)CN2CCCCC2Cn2cncn2)cc1 (stereo unspecified) | 17.7% |
| Cc1ncccc1C(=O)NC1(c2cccc(F)c2)CCOCC1 | 10.3% |
| COc1ccc(CN(C)C(=O)Cc2c(C)nn(C)c2C)cc1F | 17% |
| CCS(=O)(=O)CCN1CCC(N(C)Cc2ncc(C)o2)C1 (stereo unspecified) | 1.75% |
| COc1ccc(C(=O)N(c2ccc(OC)c(F)c2)C(C)C)cn1 | -1.94% |
| COCCN(C)c1ccc(NCc2cscn2)nc1 | 0.513% |
| Cn1nc2c(cc1=O)CN(CCOc1ccccc1C#N)CC2 | 18% |
| CC(C)(C)n1cc(CNc2ccc(CNS(C)(=O)=O)cc2)cn1 | 16.1% |
| OC(COCc1cccs1)Cn1cc(Cl)cn1 (stereo unspecified) | -0.574% |
| CCN1CCN(c2ccccc2NC(=O)N(C)C2CCSC2)CC1 (stereo unspecified) | -56.7% |
| NC(=O)c1cc(C2CCCN(CCc3ccc4c(c3)CCO4)C2)n[nH]1 (stereo unspecified) | -1.92% |
| Cc1nn(C)c(C)c1C1CCCN1Cc1cn2ccsc2n1 (stereo unspecified) | -51.6% |
| N#Cc1cc(Cn2cnc(C3CCC3)cc2=O)ccc1F | -0.908% |
| CC(C)NC(=O)CNC(=O)C12CCC(=O)N1c1cc(Cl)ccc1S2 (stereo unspecified) | 11.7% |
| O=C(NS(=O)(=O)Cc1ccon1)c1ccsc1 | -14.2% |

| Structure (SMILES) | cytotoxicity at 10 µM |
| --- | --- |
| COc1ccccc1CC(=O)NCc1ccnc(NC2CC2)c1 | -4.06% |
| c1ccc(-c2cc(CN3CCC(c4ccn[nH]4)CC3)on2)cc1 | 7.98% |
| O=C(C1CCOCC1)N1CCC2(CC1)CN(c1ccsc1)C(=O)CO2 | -63.4% |
| c1ccc(COCC2CN(Cc3ccsc3)Cc3nccn3C2)nc1 (stereo unspecified) | -69.6% |
| NCCSc1nccc(-c2cnc(C3CC3)nc2-c2ccco2)n1 | -7.19% |
| Cc1nc(CN2CCCC(CCc3ccccc3C(F)(F)F)C2)co1 (stereo unspecified) | 0.663% |
| Cc1ccc(-c2cn[nH]c2C2CCCN(c3cc(N)ncn3)C2)cc1 (stereo unspecified) | 55.4% |
| CN1CCC(N(C)CCC(=O)N2CCC(CCc3ccccc3)CC2)C1 (stereo unspecified) | -5.87% |
| O=C1Nc2ccccc2NC12CCN(c1cccc(C(F)(F)F)n1)CC2 | 2.31% |
| Cc1nn(C)c2nc(N(C)CC3CCN(CC(C)C)C3)sc12 (stereo unspecified) | -8.13% |
| CCCc1ccc(C(C)Nc2ncnc3c2CCNC3)cc1 (stereo unspecified) | 28.1% |
| CC1CCCN1Cc1cccc(C(=O)Nc2ccc3[nH]c(=O)oc3c2)c1 (stereo unspecified) | -13.4% |
| CCNC(=O)c1cn2cc(-c3ccccc3Cl)n(CC3CC3)c(=O)c2n1 | 4.63% |
| CCCN1CCCC2(CCN(c3nc(C)nc4ccsc34)C2)C1=O (stereo unspecified) | 17.4% |
| COCc1noc(Cn2c(=O)[nH]c3ccccc32)n1 | 4.84% |
| Cc1csc(N2CCCN(C3Cc4ccccc4C3)CC2)n1 | 10.3% |
| Nc1nc2c(c(NC(Cn3cccn3)c3ccccc3)n1)CCNCC2 (stereo unspecified) | -12.3% |
| CC(C)c1cc(NC2CCN(C(=O)N3CCCC3)CC2)ncn1 | 10.2% |
| O=C(CCC1CCCN(C(=O)CCc2ccc(F)c(F)c2)C1)NC1CC1 (stereo unspecified) | 2.49% |
| Cc1ccccc1OCC1CCCN(c2cc(N)nc(N)n2)C1 (stereo unspecified) | 29% |
| CNC(=O)[C@@H]1C[C@@H](N)CN1c1nnc(-c2ccccc2)s1 | -36% |

| Structure (SMILES) | cytotoxicity at 10 µM |
| --- | --- |
| Fc1cccc(OC2CCN(CCn3cc4ccccc4n3)CC2)c1 | 8.33% |
| Cc1ccc2c(c1)SCC(=O)N2CC(=O)N1CCC[C@H]1c1nc(C)no1 | 7.95% |
| c1ccc2sc(N3CCCN(c4ncnc5c4CCNC5)CC3)nc2c1 | 31.2% |
| O=S(=O)(c1ccccc1Cl)N1CCc2nc(C3CCNCC3)ncc2C1 | 14.2% |
| C1CN(Cc2noc(C3CC3)n2)CCN(Cc2nnc(C3CC3)o2)C1 | -10.9% |
| O=C(C1CC1)N1CCN(Cc2coc(-c3ccc(Cl)cc3)n2)CC1 | 17.3% |
| CC(C)c1cc(NC(=O)CN2CCC(N3CCCCC3)CC2)on1 | -9.68% |
| O=C(NCCC(=O)N1CCCc2ccccc21)c1c(O)cc(F)cc1F | 1.35% |
| CC(C)Nc1nc(-c2ccccc2)nc2c1CCN(C(=O)C1CC1)CC2 | -108% |
| CN(Cc1cccnc1)C[C@@H]1OC[C@H]2CN(C(=O)C3CC3)CC[C@H]21 | -136% |
| CC(=O)NCc1nnc2n1CCN(Cc1cccs1)C2 | -149% |
| O=C(c1ccc[nH]1)N1CCn2cc(Cn3cccn3)nc2C1 | -81.9% |
| COc1ccc(CN2CCC3(CCCN(c4ncc(F)cn4)C3)C2)cc1 (stereo unspecified) | 62.8% |
| O=C(C[C@@H]1COC[C@H]2CN(CC3CCOCC3)C[C@@H]12)N1CCCCO1 | 7.49% |
| COc1ccc(C[C@H]2CN(c3cc(OC)ncn3)CC[C@H]2OC)cc1 | 54.5% |
| CN(C)C(=O)CC1CC2(CCN(Cc3ccco3)CC2)c2ccccc21 (stereo unspecified) | -11.3% |
| COc1c(CNC2CCSc3ccc(F)cc32)c(C)nn1C (stereo unspecified) | 32.8% |
| O=C1CO[C@@H]2CN(CC3CC3)C[C@H]2N1Cc1cccc(F)c1 | -69.9% |
